Where “and” joins values, the source holds several entries; their conditions need not be identical. Equal values may be shown once.
Tests used:
Mus musculus [1] = assay: Antitumor activity against P388 leukemia was determined at 5 mg/kg dose given on 1, 5, 9 days after tumor implantation in mice; format: functional, organism-based; parameters: dose 5 mg/kg
Outline: (§1)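 Male BDF1 mice (18–20 g) inoculated ip with 10^6 L1210/0 or P388 ascites leukemia cells on day 0. Test compound given ip on days 1, 5 and 9; dosing stopped after two doses if over half of the animals had died by day 9. Deaths recorded over 60 days. %T/C = mean survival of treated mice that died ÷ mean survival of untreated tumour-bearing controls. Long-term survivors also counted.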

Mus musculus [2] = assay: Antitumor activity against L1210 leukemia was determined at 5 mg/kg dose given on 1, 5, 9 days after tumor implantation in mice; format: functional, organism-based; parameters: dose 5 mg/kg; outline: as §1
L1210 [3] = assay: In vitro cytotoxicity in L1210 leukemia resistant to cisplatin; format: functional, Mus musculus; conditions: read-out: ID50 (the source's name)
Outline: (§2)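 L1210 murine leukaemia (sensitive, 40–60-fold DDP-resistant, or 30-fold [Pt(R,R-dach)SO4]-resistant) grown in suspension in McCoy's 5A with 5% horse serum and glutamine. Cells at 5 × 10^4/mL exposed 72 h to 0.01–10 μg/mL (final) compound, from DMF stock diluted in saline (≤0.5% DMF) or water for malonates. Cells Coulter-counted; ID50 from % growth inhibition.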

L1210 [4] = assay: In vitro cytotoxicity in L1210 leukemia sensitive to cisplatin; format: functional, Mus musculus; conditions: read-out: ID50 (the source's name); outline: as §2

Row | Compound | T/C (Mus musculus [1]) [%] | T/C (Mus musculus [2]) [%] | IC50 (L1210 [3]; Mus musculus, L1210) [µM] | IC50 (L1210 [3]) [µM] | IC50 (L1210 [4])
1 | CISPLATIN | 170 | 210 |  |  | 
2 | CC(C)(N)CCC(C)(C)N |  |  | 9.09 | 5.53 | 6.2 µM and 0.98 µM
